# Hits are enriched below; roughly 3.7% of the tested compounds scored in any of these assays.
# KCNQ1 block: blocks the human KCNQ1 potassium channel | B-score at 10 µM | 1.3% of 310,000 active | CHO-K1 KCNQ1, FluxOR thallium flux fluorescence; active compounds read high;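 active means compounds whose thallium flux B-score, printed positive for inhibition, exceeds three library SD while starting fluorescence stays within three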;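 further: channel opened by potassium depolarization with thallium stimulus after 20 min compound exposure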
# Target sequence (P51787 whole entry, looked up): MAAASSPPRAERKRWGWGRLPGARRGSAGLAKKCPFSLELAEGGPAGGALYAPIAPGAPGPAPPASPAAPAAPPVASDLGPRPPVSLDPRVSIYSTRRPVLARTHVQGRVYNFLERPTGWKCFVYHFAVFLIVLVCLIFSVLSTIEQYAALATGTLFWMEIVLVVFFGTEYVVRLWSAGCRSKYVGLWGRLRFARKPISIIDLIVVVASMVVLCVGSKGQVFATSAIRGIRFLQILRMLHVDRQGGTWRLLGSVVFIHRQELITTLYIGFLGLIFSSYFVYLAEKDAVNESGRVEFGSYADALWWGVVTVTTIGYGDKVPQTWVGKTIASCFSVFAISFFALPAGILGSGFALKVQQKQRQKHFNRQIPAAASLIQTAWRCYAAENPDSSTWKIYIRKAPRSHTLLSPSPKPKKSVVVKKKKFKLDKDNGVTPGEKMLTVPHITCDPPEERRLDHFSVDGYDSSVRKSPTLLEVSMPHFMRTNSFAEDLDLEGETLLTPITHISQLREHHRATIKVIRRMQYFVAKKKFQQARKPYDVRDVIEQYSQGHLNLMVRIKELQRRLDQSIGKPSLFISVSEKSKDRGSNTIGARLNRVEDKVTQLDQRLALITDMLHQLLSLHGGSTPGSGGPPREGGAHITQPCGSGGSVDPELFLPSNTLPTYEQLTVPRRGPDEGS
# Kir21 block: inhibitors of mouse Kir2.1 inward-rectifier potassium channel | P35561 | HEK293-Kir2.1, FluxOR thallium flux fluorescence; active compounds read low | B-score at 10 µM | 0.85% of 310,000 active;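 active means fluorescence ratio B-score at or below minus 3 SD of library scores, with starting-brightness B-score within 2 SD, cut at about -4.2 in these data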;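 further: channel flux triggered by added potassium and thallium sulfate stimulus; B-score of peak minus minimum fluorescence over baseline after thallium stimulus; more negative B-score means stronger Kir2.1 block with less thallium influx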
# KCNK9 inh: blocks the human KCNK9 two-pore domain potassium channel | Q9NPC2 | HEK293 KCNK9, FluxOR thallium flux fluorescence; active compounds read low | B-score at 10 µM | 1.2% of 310,000 active | AID 488922;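 active means ratio B-score over 3 SD below the library mean, with starting fluorescence within 5 SD of its mean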;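 further: negative B-score means less thallium flux so channel inhibition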
# hERG rescue: shields human hERG channel from block by proarrhythmic agents. activation (rescue from dofetilide block), less the hit threshold, % at 10 µM. CHO-hERG, FluxOR thallium flux, dofetilide IC70 present. 0.51% of 310,000 active. Q12809. AID 1511;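 active means activation above the mean of controls blocked by dofetilide plus 5 SD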;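 further: thallium influx through hERG after potassium depolarization seen as dye fluorescence rise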
# KCNK3 block: human KCNK3 channel inhibition, primary screen. O14649. 0.84% of 340,000 active. B-score at 10 µM. CHO-KCNK3 thallium flux, FluxOR fluorescence; active compounds read low;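 active means B-score under library mean minus 4 SD, starting fluorescence ratio at most library mean plus 5 SD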;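 further: more negative B-score means stronger inhibition of thallium flux through KCNK3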
# KCNQ1 act: potentiates or activates the human KCNQ1 potassium channel; CHO-K1 KCNQ1, thallium flux FluxOR fluorescence; active compounds read high; 0.35% of 310,000 active; P51787; B-score at 10 µM;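 active means fluorescence ratio B-score, a plate-corrected score, at least three library SD, with initial intensity B-score within 5 SD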
#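 Schedule – 37 °C overnight plating, 90-min dark dye load, 20-min compound pretreatment · System – stable KCNQ1 CHO-K1 line · Probe or stimulus – thallium- and potassium-containing depolarizing buffer · Measured by – kinetic FluxOR fluorescence, 10 s baseline plus 110 s post-stimulus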
# Active calls of the source: *; i = inactive; nt = not tested or not shown.
SMILES,KCNQ1 block,Kir21 block,KCNK9 inh,hERG rescue,KCNK3 block,KCNQ1 act
CCCCn1c(NCc2ccccc2NS(=O)(=O)c2ccc(C)cc2)nc2ccccc21,7*,-3.1,-7.1*,-2,i,i
COc1ccccc1OCc1nc(C#N)c(N2CCCC2)o1,i,2.4,i,-13,i,i
CCOc1cc(C2NN=C(c3ccccc3)S2)ccc1OCc1ccccc1Cl (stereo unspecified),i,0.64,i,-13,i,i
CN(C)C(CNC(C(=O)Nc1ccc(F)cc1)c1ccccc1)c1ccccc1 (stereo unspecified),i,-1.8,i,-11,i,i
C/C(=N\NC(=O)c1nnn(-c2nonc2N)c1CN1CCOCC1)c1ccc(CC(C)C)cc1,i,-1,i,-3,i,i
CCN1C(=O)[C@H]2[C@@H](c3ccc(-c4ccc(C(C)=O)cc4)c(OC)c3)N[C@@](Cc3ccccc3)(C(=O)OC)[C@H]2C1=O,i,-0.76,i,-2,i,i
Cc1ccc(S(=O)(=O)N2CCCCC2)cc1C(=O)N(C)CC(=O)Nc1ccc(Cl)c(C(F)(F)F)c1,i,-0.22,i,-15,i,i
CCCCN(C(=O)CSCC(=O)Nc1ccc(OC)cc1)c1c(N)n(Cc2ccccc2)c(=O)[nH]c1=O,i,-1.3,i,-11,i,i
CN(C)S(=O)(=O)c1ccc(-c2csc(N/N=C/c3ccc(O)cc3)n2)cc1,i,1.4,i,-7,i,i
CC(C)c1ccc(NC(=O)C(c2ccc3c(c2)OCO3)N2CCCCC2)cc1 (stereo unspecified),i,-0.1,-7.4*,-19,i,i
O=[N+]([O-])c1ccc(S(=O)(=O)NCC2CC3CCC2C3)cc1 (stereo unspecified),7*,-0.44,i,-3,i,i
CC(C)CN(CC(C)C)C(=O)COn1nnc2ccc(S(=O)(=O)N3CCOCC3)cc21,nt,nt,nt,nt,i,nt
CCCCNc1c(-c2cccc(-c3ccc(OC)cc3)c2)nc2cc(C)ccn12,nt,nt,nt,nt,-8.7*,nt
Cc1ccccc1OCC(=O)Nc1ccccc1N1CCOCC1,i,-7.9*,i,-13,i,i
COc1cccc(CN(C(=O)COc2ccc(C)cc2)C2CCS(=O)(=O)C2)c1 (stereo unspecified),i,1.6,i,-5,i,i
O=C(Nc1ccc([N+](=O)[O-])cc1)N1CCN(C(=O)C2CCCO2)CC1 (stereo unspecified),i,0.08,i,-11,i,i
Cc1ccc(CSc2nnc([C@@H]3CCCN3C(=O)OC(C)(C)C)o2)cc1,i,-7.1*,i,-7,i,i
C=CC1CN(C(=O)OCC(Cl)(Cl)Cl)C2CC3c4ccc(OC)cc4NC3C3CC1C2CO3 (stereo unspecified),7*,-0.73,i,-17,nt,i
O=C(CSc1c2c(nc3cc(Cl)ccc13)CCCC2)NCc1ccco1,i,-6.5*,i,-21,i,i
CCOC(=O)c1c[nH]c2c(C(F)(F)F)cccc2c1=O,i,2.8,i,-1,i,i
O=[N+]([O-])c1cccc(S(=O)(=O)NCC2CC3CCC2C3)c1 (stereo unspecified),i,0.1,i,-5,i,i
CC(C)c1ccc(NC(=O)NC(C)c2ccc3c(c2)OCO3)cc1 (stereo unspecified),i,0.06,i,-7,i,i
CC1CCc2sc(-c3n[nH]c(=S)o3)cc2C1 (stereo unspecified),i,-2.1,i,7.4*,i,i
Cc1ccc(-c2ccc(/C=C(\C#N)C(N)=S)n2C)cc1,6*,-0.74,i,-14,i,i
CCOC(=O)c1c(CSc2ccccc2)n(C)c2cc(Br)c(OC)c(O)c12,6*,-0.64,i,0,i,i
SMILES,KCNQ1 block,Kir21 block,KCNK9 inh,hERG rescue,KCNK3 block,KCNQ1 act
CCN(CC)CCCN1C(=O)c2oc3ccccc3c(=O)c2C1c1cccs1 (stereo unspecified),i,-0.1,i,26*,nt,15*
O=C(COC(=O)c1n[nH]c2ccccc12)NC1CCCCC1,nt,nt,nt,nt,i,nt
CCN(CC(=O)Nc1ccc(OC)cc1)CC(=O)Nc1ccc(Cl)cc1F,i,0.11,i,7.3*,i,i
O=C(NCc1n[nH]c(=O)c2ccccc12)C1CC(=O)N(c2ccccc2)C1 (stereo unspecified),i,-0.74,i,-7,i,i
COc1cccc(OCc2cc(C(=O)N3CCNC(=O)C3Cc3ccccc3)no2)c1 (stereo unspecified),i,-0.23,i,-9,i,i
CCCCNc1c(-c2ccc(SC(C)CC)cc2)nc2ccccn12 (stereo unspecified),8*,-1.3,-7.8*,-38,i,i
Cc1nc(N2CCN(C(=O)c3ccco3)CC2)c2c3c(sc2n1)CCCC3,i,-1.4,i,-15,i,i
O=C(NCc1ccccc1C(F)(F)F)C1CC(c2cc(C(F)(F)F)cc(C(F)(F)F)c2)=NO1 (stereo unspecified),6*,0.11,i,-6,i,i
C(#CCN1CCC(Cc2ccccc2)CC1)COCCOCc1ccccc1,i,-5*,i,-14,i,i
COc1ccc(CNCC(O)COc2ccc(C(C)(C)c3ccccc3)cc2)cc1 (stereo unspecified),i,-5.7*,i,-27,i,i
COc1ccc(-c2nc(C#N)c(N3CCC(C)CC3)o2)cc1,i,-0.65,i,-1,i,i
CCOC(=O)c1nncc(-c2ccccc2)n1,nt,nt,nt,nt,i,nt
COc1ccc(C2CC(c3ccccc3)=NN2c2ccc(C(N)=O)cc2)cc1 (stereo unspecified),10*,-0.04,i,-8,i,i
COc1ccc(CSCC(=O)NCCC(C)C)cc1,i,-1.8,i,1,i,i
CC(C)Oc1ccc(C(CC(=O)NCc2ccco2)c2ccccc2)cc1 (stereo unspecified),i,0.09,-7.2*,-11,i,i
Cc1ccc(S(=O)(=O)N(C)C)cc1NC(=O)CSc1nc2ccccc2c(=O)n1CC1CCCO1 (stereo unspecified),i,-1.1,i,-14,i,i
COc1cccc(C(=O)NC(C)c2cccc3ccccc23)c1OC (stereo unspecified),i,-2.5,i,-10,i,i
Cc1ccc(SCCN2CCN(C)CC2)cc1,i,0.67,i,-7,i,i
O=C(c1ccc(OCCN2CCCCC2)cc1)c1c(-c2ccc(O)cc2)sc2cc(O)ccc12,9*,0.02,i,-29,i,i
Oc1cccc(C=NN=C2c3ccccc3-c3ccccc32)c1,nt,nt,nt,nt,-9*,nt
CCOC(=O)c1c(-c2ccc(C)o2)csc1NC(=O)COC(=O)c1cccs1,i,-1.5,-6.7*,-24,i,i
CCc1ccc2[nH]c(=O)c(CN(CCCN3CCOCC3)C(=O)Nc3ccc(Cl)cc3)cc2c1,i,0.18,i,-23,i,i
Cc1cc(C(=O)CCl)c(C)n1-c1cccc([N+](=O)[O-])c1,i,-1.2,i,-10,i,11*
Cc1cccc(C)c1NC(=O)CNC(=O)c1ccc(NS(=O)(=O)c2ccc3[nH]c(=O)[nH]c3c2)cc1,i,-0.58,i,-12,i,i
COc1ccc(-[n+]2c(C)cc(/C=C3\Sc4ccccc4N3C)cc2C)cc1,23*,-14,i,-46,i,i
